According to ChEMBL document CHEMBL1135765, “Synthesis of 3' '-substituted TSAO derivatives with anti-HIV-1 and anti-HIV-2 activity through an efficient palladium-catalyzed cross-coupling approach” (J Med Chem, 2002):

Legend:
[1] = tested on: Human immunodeficiency virus 2; assay: Effective concentration required to inhibit HIV-2 induced cytopathicity in CEM cell culture by 50%.; assay type: functional, organism-based; details: Human immunodeficiency virus 2, CCRF-CEM
Outline: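 CEM cells at 4 × 10⁵/mL infected with HIV-1 or HIV-2 at ~100 CCID₅₀ per mL, mixed 1:1 with compound dilutions. Giant cell formation scored microscopically after 4 days. EC₅₀ is the concentration inhibiting virus-induced cytopathicity by 50%.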

[2] = tested on: Human immunodeficiency virus 2; assay: Effective concentration required to inhibit HIV-2 induced cytopathicity in MT-4 cell culture by 50%.; assay type: functional, organism-based; details: Human immunodeficiency virus 2, MT4
Outline: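 MT-4 cells at 3 × 10⁵/mL infected with HIV-1 or HIV-2 at ~100 CCID₅₀ per mL, mixed 1:1 with compound dilutions. Cytopathicity read by trypan blue dye exclusion after 5 days. EC₅₀ is the concentration giving 50% protection against the virus-induced loss of cell viability.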

MT4 = assay: Cytotoxic concentration required to inhibit MT-4 cell proliferation by 50%; assay type: functional; details: Homo sapiens
Outline: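 Mock-infected MT-4 cells (3 × 10⁵/mL) incubated with compound dilutions; CC₅₀ is the concentration that reduces the number of viable MT-4 cells by 50%.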

CCRF-CEM = assay: Cytostatic concentration required to inhibit CEM cell proliferation by 50%; assay type: functional; details: Homo sapiens
Outline: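 CEM cells (4 × 10⁵/mL) exposed to compound dilutions without virus; CC₅₀ is the concentration that inhibits CEM cell proliferation by 50%.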

[3] = Effective concentration required to inhibit HIV-1 induced cytopathicity in MT-4 cell culture by 50%.; details: mt4

## C=CCC1=C(N)[C@@]2(OS1(=O)=O)[C@@H](CO[Si](C)(C)C(C)(C)C)O[C@@H](n1cc(C)c(=O)n(C)c1=O)[C@@H]2O[Si](C)(C)C(C)(C)C
[1]
  EC50: > 50 µM
[2]
  EC50: > 50 µM
MT4
  CC50: 82 µM
CCRF-CEM
  CC50: 45 µM

## COC(=O)/C=C/C1=C(N)[C@@]2(OS1(=O)=O)[C@@H](CO[Si](C)(C)C(C)(C)C)O[C@@H](n1cc(C)c(=O)[nH]c1=O)[C@@H]2O[Si](C)(C)C(C)(C)C
[1]
  EC50: 7.3 µM
[2]
  EC50: 9.9 µM
MT4
  CC50: 29 µM
CCRF-CEM
  CC50: 39 µM

## COC(=O)/C=C/C1=C(N)[C@@]2(OS1(=O)=O)[C@@H](CO[Si](C)(C)C(C)(C)C)O[C@@H](n1cc(C)c(=O)n(C)c1=O)[C@@H]2O[Si](C)(C)C(C)(C)C
[1]
  EC50: > 2 µM
[2]
  EC50: > 10 µM
MT4
  CC50: 55 µM
CCRF-CEM
  CC50: 37 µM

## Cc1cn([C@@H]2O[C@H](CO[Si](C)(C)C(C)(C)C)[C@@]3(OS(=O)(=O)C(c4ccccc4)=C3N)[C@H]2O[Si](C)(C)C(C)(C)C)c(=O)n(C)c1=O
[2]
  EC50: > 50 µM
MT4
  CC50: 24 µM
CCRF-CEM
  CC50: 65 µM

## Cc1cn([C@@H]2O[C@H](CO[Si](C)(C)C(C)(C)C)[C@@]3(OS(=O)(=O)C(Cl)=C3N)[C@H]2O[Si](C)(C)C(C)(C)C)c(=O)[nH]c1=O
[1]
  EC50: > 10 µM
[2]
  EC50: > 10 µM
MT4
  CC50: 5.4 µM
CCRF-CEM
  CC50: 7 µM

## Cc1cn([C@@H]2O[C@H](CO[Si](C)(C)C(C)(C)C)[C@@]3(OS(=O)(=O)C(CC(N)=O)=C3NCC(N)=O)[C@H]2O[Si](C)(C)C(C)(C)C)c(=O)n(C)c1=O
[1]
  EC50: > 2 µM
[2]
  EC50: > 2 µM
MT4
  CC50: 3.2 µM
CCRF-CEM
  CC50: 3.9 µM

## C=CC1=C(N)[C@@]2(OS1(=O)=O)[C@@H](CO[Si](C)(C)C(C)(C)C)O[C@@H](n1cc(C)c(=O)[nH]c1=O)[C@@H]2O[Si](C)(C)C(C)(C)C
[1]
  EC50: 4 µM
[2]
  EC50: 3.3 µM
MT4
  CC50: 24 µM
CCRF-CEM
  CC50: 36 µM

## C=CC1=C(N)[C@@]2(OS1(=O)=O)[C@@H](CO)O[C@@H](n1cc(C)c(=O)[nH]c1=O)[C@@H]2O[Si](C)(C)C(C)(C)C
[1]
  EC50: > 50 µM
[2]
  EC50: > 50 µM
MT4
  CC50: 47 µM
CCRF-CEM
  CC50: 76 µM

## C=CCNC1=CS(=O)(=O)O[C@@]12[C@@H](CO[Si](C)(C)C(C)(C)C)O[C@@H](n1cc(C)c(=O)n(C)c1=O)[C@@H]2O[Si](C)(C)C(C)(C)C
[1]
  EC50: > 50 µM
[2]
  EC50: > 50 µM
MT4
  CC50: 25 µM
CCRF-CEM
  CC50: 126 µM

## Cc1cn([C@@H]2O[C@H](CO[Si](C)(C)C(C)(C)C)C3(OS(=O)(=O)C=C3N)[C@H]2O[Si](C)(C)C(C)(C)C)c(=O)[nH]c1=O (stereo partly specified)
[1]
  EC50: > 10 µM
[2]
  EC50: > 10 µM
MT4
  CC50: 12 µM
[3]
  EC50: 0.06 µM

## Cc1cn([C@@H]2O[C@H](CO[Si](C)(C)C(C)(C)C)[C@@]3(OS(=O)(=O)C(c4ccsc4)=C3N)[C@H]2O[Si](C)(C)C(C)(C)C)c(=O)n(C)c1=O
[1]
  EC50: > 2 µM
[2]
  EC50: > 2 µM
MT4
  CC50: 3.9 µM
CCRF-CEM
  CC50: 33 µM

## CNC1=C(C)S(=O)(=O)O[C@@]12[C@@H](CO[Si](C)(C)C(C)(C)C)O[C@@H](n1cc(C)c(=O)n(C)c1=O)[C@@H]2O[Si](C)(C)C(C)(C)C
[1]
  EC50: > 250 µM
[2]
  EC50: > 250 µM
MT4
  CC50: > 250 µM
CCRF-CEM
  CC50: 234 µM

## Cc1cn([C@@H]2O[C@H](CO[Si](C)(C)C(C)(C)C)[C@@]3(OS(=O)(=O)C(/C=C/CO)=C3N)[C@H]2O[Si](C)(C)C(C)(C)C)c(=O)n(C)c1=O
[1]
  EC50: 5.7 µM
[2]
  EC50: > 10 µM
MT4
  CC50: 13 µM
CCRF-CEM
  CC50: 18 µM

## Cc1cn([C@@H]2O[C@H](CO[Si](C)(C)C(C)(C)C)[C@@]3(OS(=O)(=O)C(c4ccccc4)=C3N)[C@H]2O[Si](C)(C)C(C)(C)C)c(=O)[nH]c1=O
[1]
  EC50: > 2 µM
[2]
  EC50: > 50 µM
MT4
  CC50: 55 µM
CCRF-CEM
  CC50: 37 µM

## CCOC(=O)/C=C/C1=C(N)[C@@]2(OS1(=O)=O)[C@@H](CO[Si](C)(C)C(C)(C)C)O[C@@H](n1cc(C)c(=O)[nH]c1=O)[C@@H]2O[Si](C)(C)C(C)(C)C
[1]
  EC50: > 10 µM
[2]
  EC50: > 50 µM
MT4
  CC50: 40 µM
CCRF-CEM
  CC50: 174 µM

## CC#CC1=C(N)[C@@]2(OS1(=O)=O)[C@@H](CO[Si](C)(C)C(C)(C)C)O[C@@H](n1cc(C)c(=O)n(C)c1=O)[C@@H]2O[Si](C)(C)C(C)(C)C
[1]
  EC50: > 2 µM
[2]
  EC50: > 2 µM
MT4
  CC50: 3.3 µM
CCRF-CEM
  CC50: 5 µM

## Cc1cn([C@@H]2O[C@H](CO[Si](C)(C)C(C)(C)C)[C@@]3(OS(=O)(=O)C(Br)=C3N)[C@H]2O[Si](C)(C)C(C)(C)C)c(=O)[nH]c1=O
[1]
  EC50: > 10 µM
[2]
  EC50: > 10 µM
MT4
  CC50: 18 µM
CCRF-CEM
  CC50: 17 µM

## Cc1cn([C@@H]2O[C@H](CO[Si](C)(C)C(C)(C)C)[C@@]3(OS(=O)(=O)C(/C=C/CO)=C3N)[C@H]2O[Si](C)(C)C(C)(C)C)c(=O)[nH]c1=O
[1]
  EC50: 1.2 µM
[2]
  EC50: 5.4 µM
MT4
  CC50: 17 µM
CCRF-CEM
  CC50: 18 µM

## Cc1cn([C@@H]2O[C@H](CO[Si](C)(C)C(C)(C)C)[C@@]3(OS(=O)(=O)C(I)=C3N)[C@H]2O[Si](C)(C)C(C)(C)C)c(=O)[nH]c1=O
[1]
  EC50: > 2 µM
[2]
  EC50: > 2 µM
MT4
  CC50: 4.3 µM
CCRF-CEM
  CC50: 4 µM

## Cc1cn([C@@H]2O[C@H](CO[Si](C)(C)C(C)(C)C)[C@@]3(OS(=O)(=O)C=C3N)[C@H]2O[Si](C)(C)C(C)(C)C)c(=O)n(C)c1=O
[1]
  EC50: > 250 µM
[2]
  EC50: > 250 µM
MT4
  CC50: 230 µM

## Cc1cn([C@@H]2O[C@H](CO[Si](C)(C)C(C)(C)C)[C@@]3(OS(=O)(=O)C(I)=C3N)[C@H]2O[Si](C)(C)C(C)(C)C)c(=O)n(C)c1=O
[1]
  EC50: > 2 µM
[2]
  EC50: > 10 µM
MT4
  CC50: 3.9 µM
CCRF-CEM
  CC50: 5.6 µM

## CC1=C(N)[C@@]2(OS1(=O)=O)[C@@H](CO[Si](C)(C)C(C)(C)C)O[C@@H](n1cc(C)c(=O)n(C)c1=O)[C@@H]2O[Si](C)(C)C(C)(C)C
[1]
  EC50: > 50 µM
[2]
  EC50: > 250 µM
MT4
  CC50: > 250 µM
CCRF-CEM
  CC50: 10 µM
